Reference: ChEMBL document CHEMBL1129396, “2-amino-4-oxo-5-substituted-pyrrolo[2,3-d]pyrimidines as nonclassical antifolate inhibitors of thymidylate synthase” (J Med Chem, 1996)

How the values were obtained:
[1] = system: Squamous carcinoma cell line; assay: Growth inhibition of the FaDu Human Squamous Cell carcinoma cell line; type: functional, cell-based
[2] = target: Thymidylate synthase (Escherichia coli) (UniProt C3SWJ7); assay: Percent inhibition of Thymidylate synthase in Escherichia coli; settings: concentration not given here
Chain of Thymidylate synthase (Escherichia coli) (C3SWJ7 1-264): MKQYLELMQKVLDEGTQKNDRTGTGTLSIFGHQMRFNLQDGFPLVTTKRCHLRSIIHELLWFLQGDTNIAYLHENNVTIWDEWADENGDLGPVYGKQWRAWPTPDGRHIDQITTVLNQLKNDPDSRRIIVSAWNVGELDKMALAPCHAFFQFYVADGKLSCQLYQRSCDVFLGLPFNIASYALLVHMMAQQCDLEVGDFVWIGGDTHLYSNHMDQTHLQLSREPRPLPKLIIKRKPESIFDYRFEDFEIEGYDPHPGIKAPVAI

[3] = target: Thymidylate synthase (Escherichia coli, UniProt C3SWJ7); assay: The inhibitory concentration of compound was evaluated on Escherichia coli Thymidylate synthase
Chain of Thymidylate synthase (Escherichia coli, UniProt C3SWJ7) (C3SWJ7 whole entry): as the sequence (C3SWJ7 1-264) above

[4] = target: T1, Thymidylate synthase (Lactobacillus casei, UniProt P00469); assay: The inhibitory concentration of compound was evaluated on Lactobacillus casei Thymidylate synthase; set-up: species or system Lacticaseibacillus casei
T1 sequence (P00469 whole entry): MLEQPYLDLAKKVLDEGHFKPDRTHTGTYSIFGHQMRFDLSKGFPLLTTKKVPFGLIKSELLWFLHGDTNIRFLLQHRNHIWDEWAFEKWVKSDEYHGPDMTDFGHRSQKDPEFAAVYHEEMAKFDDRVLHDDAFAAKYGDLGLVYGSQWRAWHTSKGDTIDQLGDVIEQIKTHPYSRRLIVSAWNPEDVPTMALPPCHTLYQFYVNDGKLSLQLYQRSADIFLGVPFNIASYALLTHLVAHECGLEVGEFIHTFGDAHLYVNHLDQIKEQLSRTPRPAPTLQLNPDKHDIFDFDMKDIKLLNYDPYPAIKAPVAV

[5] = target: Thymidylate synthase (Homo sapiens, UniProt P04818); assay: The inhibitory concentration of compound was evaluated on Human Thymidylate synthase
Chain of Thymidylate synthase (Homo sapiens, UniProt P04818) (P04818 whole entry): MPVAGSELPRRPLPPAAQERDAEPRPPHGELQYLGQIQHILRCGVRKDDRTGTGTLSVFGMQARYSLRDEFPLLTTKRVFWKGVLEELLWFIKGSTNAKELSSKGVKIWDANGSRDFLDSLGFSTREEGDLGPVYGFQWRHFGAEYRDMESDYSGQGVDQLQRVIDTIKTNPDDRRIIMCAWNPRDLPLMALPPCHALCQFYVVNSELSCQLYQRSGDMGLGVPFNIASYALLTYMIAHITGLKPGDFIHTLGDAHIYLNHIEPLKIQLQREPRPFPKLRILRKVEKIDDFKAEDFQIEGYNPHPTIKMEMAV

[6] = target: T2, Bifunctional dihydrofolate reductase-thymidylate synthase (Toxoplasma gondii, UniProt Q07422); assay: The inhibitory concentration of compound against Dihydrofolate reductases on Toxoplasma gondii
T2 sequence (Q07422 whole entry): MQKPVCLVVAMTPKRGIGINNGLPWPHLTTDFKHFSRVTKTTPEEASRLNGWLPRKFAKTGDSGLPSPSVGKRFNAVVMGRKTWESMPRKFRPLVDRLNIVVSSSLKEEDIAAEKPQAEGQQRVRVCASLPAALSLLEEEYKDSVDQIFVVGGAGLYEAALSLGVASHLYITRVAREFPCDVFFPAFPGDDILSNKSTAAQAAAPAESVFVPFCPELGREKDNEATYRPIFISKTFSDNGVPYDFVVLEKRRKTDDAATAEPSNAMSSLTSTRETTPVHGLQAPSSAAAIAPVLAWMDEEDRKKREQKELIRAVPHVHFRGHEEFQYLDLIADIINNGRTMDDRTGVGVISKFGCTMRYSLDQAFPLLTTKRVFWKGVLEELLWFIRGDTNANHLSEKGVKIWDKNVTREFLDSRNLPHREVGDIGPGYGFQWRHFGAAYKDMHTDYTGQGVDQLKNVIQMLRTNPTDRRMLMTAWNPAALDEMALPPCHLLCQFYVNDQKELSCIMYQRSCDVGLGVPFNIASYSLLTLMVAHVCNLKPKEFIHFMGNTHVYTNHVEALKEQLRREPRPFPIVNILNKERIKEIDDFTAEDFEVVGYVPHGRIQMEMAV
How it was run: (§1)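 Run at 37 °C with 90 µM dihydrofolic acid as substrate and 119 µM NADPH as cofactor, in the presence of 150 mM KCl.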

[7] = target: T3, Dihydrofolate reductase (Rattus norvegicus, UniProt Q920D2); assay: The inhibitory concentration of compound against Dihydrofolate reductases on rat liver; how it was run: as §1
T3 sequence (Q920D2 whole entry): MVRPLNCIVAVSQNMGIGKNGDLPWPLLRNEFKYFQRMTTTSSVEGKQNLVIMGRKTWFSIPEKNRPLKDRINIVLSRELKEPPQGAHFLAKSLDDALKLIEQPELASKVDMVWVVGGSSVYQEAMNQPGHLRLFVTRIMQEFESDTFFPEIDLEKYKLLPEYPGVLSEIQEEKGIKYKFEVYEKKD

[8] = target: T4, Thymidylate synthase (Lactobacillus casei) (UniProt P00469); assay: Percent inhibition of Thymidylate synthase in Lactobacillus casei; settings: Lacticaseibacillus casei; concentration not given here
T4 sequence (whole entry): T1 sequence (P00469 whole entry)

[9] = target: T3, Dihydrofolate reductase; assay: The inhibitory concentration of compound against Dihydrofolate reductases on rat liver (rl); type: tissue-based; how it was run: as §1

Structure (SMILES): CN(Cc1ccc(S(=O)(=O)N2CCOCC2)cc1)c1ccc2c3c(cccc13)C(N)=N2
- EC50 [1]: 1 µM

Structure (SMILES): COc1ccc(Sc2c(C)[nH]c3nc(N)nc(O)c23)cc1OC
- EC50 [1]: > 10 µM
- inhibition [2]: 30%

Structure (SMILES): Cc1[nH]c2nc(N)nc(O)c2c1Sc1ccccc1
- EC50 [1]: > 10 µM
- inhibition [2]: 30%
- IC50 [3]: > 30 µM
- IC50 [4]: > 30 µM
- IC50 [5]: 30 µM

Structure (SMILES): Cc1[nH]c2nc(N)[nH]c(=O)c2c1Sc1ccc([N+](=O)[O-])cc1
- IC50 [6]: 244 µM
- IC50 [7]: 7470 µM
- EC50 [1]: 1.5 µM

Structure (SMILES): Cc1[nH]c2nc(N)nc(O)c2c1Sc1ccc2ccccc2c1
- inhibition [2]: 36%
- inhibition [8]: 32%

Structure (SMILES): Cc1[nH]c2nc(N)nc(O)c2c1Sc1ccc(Cl)cc1
- IC50 [6]: 3.1 µM
- IC50 [9]: 24.6 µM
- EC50 [1]: 6.7 µM

Structure (SMILES): Cc1[nH]c2nc(N)[nH]c(=O)c2c1Sc1ccc(Cl)c(Cl)c1
- IC50 [6]: 11.7 µM
- IC50 [7]: > 20 µM

Structure (SMILES): COc1ccc(Sc2c(C)[nH]c3nc(N)[nH]c(=O)c23)cc1OC
- IC50 [6]: 20 µM
- IC50 [7]: > 21 µM

Structure (SMILES): Cc1[nH]c2nc(N)nc(O)c2c1Sc1ccncc1
- IC50 [3]: > 29 µM
- IC50 [4]: 100 µM
- IC50 [5]: 0.34 µM

Structure (SMILES): Cc1[nH]c2nc(N)[nH]c(=O)c2c1Sc1ccc2ccccc2c1
- IC50 [3]: > 25 µM
- IC50 [4]: > 25 µM
- IC50 [5]: 2 µM
